The target of data set [1] is Mitogen-activated protein kinase kinase kinase kinase 4 (Homo sapiens) (UniProt O95819). The data set is described as follows: Inhibition of MAP4K4 (unknown origin) at 1 uM relative to control.
Data set [2] addresses Tyrosine-protein kinase JAK2 (Homo sapiens, UniProt O60674). The data set is described as follows: Inhibition of GST tagged human recombinant JAK2 catalytic domain expressed in baculovirus using peptide substrate preincubated for 60 mins followed by substrate addition and measured after 60 mins by microfluidic assay. The essentials: (§1)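 Caliper microfluidic assay of peptide-substrate phosphorylation by the relevant JAK enzyme, run at 1 mM ATP; IC50 values are geometric means of at least three determinations.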

Data set [3] deals with Non-receptor tyrosine-protein kinase TYK2 (Homo sapiens, UniProt P29597). The experiment in a line: Inhibition of Tyk2 (unknown origin) using peptide substrate preincubated for 60 mins followed by substrate addition and measured after 60 mins by microfluidic assay. The essentials:
as §1

The target of data set [4] is T1, Tyrosine-protein kinase JAK3 (Homo sapiens) (UniProt P52333).
T1 sequence (whole entry): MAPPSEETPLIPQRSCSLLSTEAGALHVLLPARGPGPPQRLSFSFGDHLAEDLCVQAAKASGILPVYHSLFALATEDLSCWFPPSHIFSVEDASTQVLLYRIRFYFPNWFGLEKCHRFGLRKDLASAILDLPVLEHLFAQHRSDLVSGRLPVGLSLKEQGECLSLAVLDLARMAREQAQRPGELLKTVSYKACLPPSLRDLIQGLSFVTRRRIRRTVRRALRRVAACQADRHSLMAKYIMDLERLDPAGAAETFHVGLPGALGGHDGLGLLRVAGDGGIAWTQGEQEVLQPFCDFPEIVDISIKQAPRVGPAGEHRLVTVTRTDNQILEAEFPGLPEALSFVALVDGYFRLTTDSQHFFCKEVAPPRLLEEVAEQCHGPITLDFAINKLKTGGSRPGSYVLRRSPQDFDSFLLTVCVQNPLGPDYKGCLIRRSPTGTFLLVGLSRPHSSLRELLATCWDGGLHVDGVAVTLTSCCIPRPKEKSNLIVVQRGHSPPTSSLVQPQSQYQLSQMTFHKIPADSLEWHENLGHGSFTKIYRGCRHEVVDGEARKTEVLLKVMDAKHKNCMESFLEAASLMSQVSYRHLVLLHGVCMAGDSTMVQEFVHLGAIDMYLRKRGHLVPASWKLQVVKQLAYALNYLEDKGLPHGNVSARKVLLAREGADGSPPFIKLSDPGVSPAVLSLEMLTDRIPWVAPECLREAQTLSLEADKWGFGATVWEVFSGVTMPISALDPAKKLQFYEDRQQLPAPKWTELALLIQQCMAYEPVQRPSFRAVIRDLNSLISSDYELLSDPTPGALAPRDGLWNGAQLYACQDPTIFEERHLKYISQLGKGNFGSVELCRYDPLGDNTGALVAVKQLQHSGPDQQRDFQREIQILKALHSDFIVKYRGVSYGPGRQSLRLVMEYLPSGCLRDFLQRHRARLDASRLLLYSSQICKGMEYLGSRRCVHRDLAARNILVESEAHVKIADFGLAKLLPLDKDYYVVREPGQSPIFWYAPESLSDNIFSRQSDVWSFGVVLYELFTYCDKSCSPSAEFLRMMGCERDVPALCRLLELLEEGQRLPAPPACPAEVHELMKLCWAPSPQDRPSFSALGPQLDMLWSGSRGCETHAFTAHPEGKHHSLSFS
The experiment in a line: Inhibition of GST tagged human recombinant JAK3 catalytic domain expressed in baculovirus assessed as offset rate by dilution recovery based microfluidic mobility shift assay. The essentials:
(§2)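 JAK3 inhibition kinetics measured by continuous dilution-recovery in a microfluidic mobility shift format; offset rate (min−1) converted to a recovery T1/2.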

The target of data set [5] is T2, Tyrosine-protein kinase JAK3 (Homo sapiens, UniProt P52333).
T2 sequence (P52333 whole entry): T1 sequence (whole entry)
The experiment in a line: Inhibition of GST tagged human recombinant JAK3 catalytic domain expressed in baculovirus using peptide substrate preincubated for 60 mins followed by substrate addition and measured after 60 mins by microfluidic assay. The essentials: as §1

Data set [6] concerns the target T3, Janus Kinase (JAK) (Homo sapiens, UniProt P52333+P23458+O60674+P29597). The data set is described as follows: Inhibition of JAK in human PBMC assessed as reduction in human recombinant IL-2/mouse anti-human CD3 stimulated IFNgamma production preincubated for 1 hr followed by IL2/CD3 stimulation measured after 18 hrs by ELISA. The procedure, abridged:
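Primary PBMCs stimulated with IL-2; inhibition of IFNγ release measured. IC50 values are geometric means of at least three determinations.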
A general note: An ELISA detects its analyte on a solid surface through an enzyme-linked reagent.

The nature of data set [7]: Drug metabolism in human liver microsomes assessed as UGT-mediated compound glucuronidation per mg protein in presence of microsomal activator Brij58 and cofactor UDPGA. The class given is ADME. The procedure, abridged:
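Human liver microsomes supplemented with the activator Brij58 and cofactor UDPGA, NADPH omitted, to measure phase II glucuronidation turnover.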
Background: Liver microsomes are vesicles of endoplasmic reticulum, rich in cytochrome P450 enzymes.

Data set [8] is described as follows: Aqueous solubility of the compound. The format is physicochemical. Particulars: buffer.
In data set [9] the target is T3, Janus Kinase (JAK).
Data set [10] has as its target Tyrosine-protein kinase JAK1 (Homo sapiens, UniProt P23458). The experiment in a line: Inhibition of GST tagged human recombinant JAK1 catalytic domain expressed in baculovirus using peptide substrate preincubated for 60 mins followed by substrate addition and measured after 60 mins by microfluidic assay.
For the next data set, the system named is Liver. The data set is described as follows: Metabolic stability in human liver microsomes assessed per mg protein. The class given is ADME, microsome. The procedure, abridged: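 Metabolic stability measured as turnover in human liver microsomes.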
Data set [11] concerns the target T3, Janus Kinase (JAK). The source holds these as a separate data set.
Data set [12] addresses T1, Tyrosine-protein kinase JAK3 (Homo sapiens). The data set is described as follows: Inhibition of GST tagged human recombinant JAK3 catalytic domain expressed in baculovirus assessed as time taken for inhibition to reverse by 50% by dilution recovery based microfluidic mobility shift assay. The procedure, abridged: as §2
The species named for data set [13] is Homo sapiens. The experiment in a line: Selectivity ratio of IC50 for GST tagged human recombinant JAK2 catalytic domain expressed in baculovirus to IC50 for GST tagged human recombinant JAK1 catalytic domain expressed in baculovirus. The essentials:
(§3)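 Both IC50s come from the same microfluidic mobility-shift (Caliper) assay with 1 mM ATP. The read-out is inhibition of phosphorylation of a peptide substrate by JAK1, JAK2 or JAK3. Each IC50 is a geometric mean of at least three determinations.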

For data set [14], the species on record is Homo sapiens. The data set is described as follows: Selectivity ratio of IC50 for GST tagged human recombinant JAK3 catalytic domain expressed in baculovirus to IC50 for GST tagged human recombinant JAK1 catalytic domain expressed in baculovirus. The essentials:
as §3

Active and inactive are the calls of the source. The rule behind the calls is not given here.

The inhibition is the relative decrease from the control value, in per cent. High values mean strong suppression, low ones little suppression. A word on the IC50: it is the concentration that inhibits the measured activity by half.

Tyrosine-protein kinase JAK1, sequence (P23458 whole entry, the tested form may be a part): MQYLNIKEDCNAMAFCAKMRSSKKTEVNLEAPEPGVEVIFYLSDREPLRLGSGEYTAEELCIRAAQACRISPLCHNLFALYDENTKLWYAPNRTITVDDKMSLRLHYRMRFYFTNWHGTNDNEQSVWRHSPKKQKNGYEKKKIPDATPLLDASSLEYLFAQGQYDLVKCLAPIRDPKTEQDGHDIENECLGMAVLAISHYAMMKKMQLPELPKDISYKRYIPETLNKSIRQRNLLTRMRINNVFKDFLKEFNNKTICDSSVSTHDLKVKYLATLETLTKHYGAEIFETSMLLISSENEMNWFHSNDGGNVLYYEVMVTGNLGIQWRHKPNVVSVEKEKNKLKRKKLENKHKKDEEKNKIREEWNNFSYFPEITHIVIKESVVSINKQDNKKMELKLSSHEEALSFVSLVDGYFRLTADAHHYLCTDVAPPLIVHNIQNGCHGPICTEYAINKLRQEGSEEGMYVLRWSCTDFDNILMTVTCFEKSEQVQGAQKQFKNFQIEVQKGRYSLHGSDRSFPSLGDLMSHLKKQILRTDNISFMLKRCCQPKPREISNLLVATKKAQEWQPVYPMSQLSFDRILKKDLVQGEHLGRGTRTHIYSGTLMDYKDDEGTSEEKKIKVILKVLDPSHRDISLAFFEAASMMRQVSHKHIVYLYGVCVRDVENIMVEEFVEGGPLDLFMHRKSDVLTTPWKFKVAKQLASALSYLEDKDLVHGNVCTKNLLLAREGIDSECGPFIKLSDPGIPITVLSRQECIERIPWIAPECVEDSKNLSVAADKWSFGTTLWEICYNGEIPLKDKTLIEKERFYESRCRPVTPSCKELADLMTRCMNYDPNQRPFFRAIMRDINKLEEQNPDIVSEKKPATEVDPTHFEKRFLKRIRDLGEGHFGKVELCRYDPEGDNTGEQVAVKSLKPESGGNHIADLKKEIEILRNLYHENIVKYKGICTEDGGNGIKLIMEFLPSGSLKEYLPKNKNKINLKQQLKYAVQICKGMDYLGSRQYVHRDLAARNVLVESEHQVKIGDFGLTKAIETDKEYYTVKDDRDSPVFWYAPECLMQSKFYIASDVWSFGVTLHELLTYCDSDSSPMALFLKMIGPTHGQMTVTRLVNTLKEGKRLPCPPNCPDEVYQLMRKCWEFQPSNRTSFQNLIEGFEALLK
Mitogen-activated protein kinase kinase kinase kinase 4 (Homo sapiens), sequence (O95819 2-1239 limits assumed): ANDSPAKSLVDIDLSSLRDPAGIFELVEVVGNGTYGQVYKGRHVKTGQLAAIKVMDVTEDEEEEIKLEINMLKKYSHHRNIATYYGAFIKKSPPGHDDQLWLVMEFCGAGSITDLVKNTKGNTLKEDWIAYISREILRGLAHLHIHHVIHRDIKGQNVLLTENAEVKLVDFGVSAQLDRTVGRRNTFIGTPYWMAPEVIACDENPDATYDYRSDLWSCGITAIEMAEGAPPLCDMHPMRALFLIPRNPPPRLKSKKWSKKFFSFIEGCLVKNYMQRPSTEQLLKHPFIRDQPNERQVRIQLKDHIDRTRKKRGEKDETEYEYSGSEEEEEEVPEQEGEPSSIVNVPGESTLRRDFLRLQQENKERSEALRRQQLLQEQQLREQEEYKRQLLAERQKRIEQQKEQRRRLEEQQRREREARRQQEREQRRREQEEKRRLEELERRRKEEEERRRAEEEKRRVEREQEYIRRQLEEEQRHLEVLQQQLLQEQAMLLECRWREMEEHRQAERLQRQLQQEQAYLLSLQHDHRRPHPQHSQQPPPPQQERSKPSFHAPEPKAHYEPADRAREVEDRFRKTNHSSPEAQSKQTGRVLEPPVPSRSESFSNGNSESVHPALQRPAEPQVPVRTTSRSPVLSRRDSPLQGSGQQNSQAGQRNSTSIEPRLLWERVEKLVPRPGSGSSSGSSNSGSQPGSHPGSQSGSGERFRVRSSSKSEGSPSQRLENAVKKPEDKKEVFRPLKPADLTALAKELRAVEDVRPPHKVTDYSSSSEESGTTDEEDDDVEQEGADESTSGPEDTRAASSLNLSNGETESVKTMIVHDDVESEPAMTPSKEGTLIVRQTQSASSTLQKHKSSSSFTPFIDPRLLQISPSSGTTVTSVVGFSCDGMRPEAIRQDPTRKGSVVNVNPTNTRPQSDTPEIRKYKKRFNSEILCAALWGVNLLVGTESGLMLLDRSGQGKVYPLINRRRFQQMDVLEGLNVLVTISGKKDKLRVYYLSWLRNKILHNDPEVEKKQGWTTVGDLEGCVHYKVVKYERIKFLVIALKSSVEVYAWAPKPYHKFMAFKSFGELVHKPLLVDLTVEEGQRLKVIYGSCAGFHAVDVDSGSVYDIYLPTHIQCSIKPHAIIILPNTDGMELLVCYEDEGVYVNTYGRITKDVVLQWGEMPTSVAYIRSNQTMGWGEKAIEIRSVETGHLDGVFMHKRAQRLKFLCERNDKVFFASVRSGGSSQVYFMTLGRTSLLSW
Tyrosine-protein kinase JAK2, sequence (O60674 whole entry, the tested form may be a part): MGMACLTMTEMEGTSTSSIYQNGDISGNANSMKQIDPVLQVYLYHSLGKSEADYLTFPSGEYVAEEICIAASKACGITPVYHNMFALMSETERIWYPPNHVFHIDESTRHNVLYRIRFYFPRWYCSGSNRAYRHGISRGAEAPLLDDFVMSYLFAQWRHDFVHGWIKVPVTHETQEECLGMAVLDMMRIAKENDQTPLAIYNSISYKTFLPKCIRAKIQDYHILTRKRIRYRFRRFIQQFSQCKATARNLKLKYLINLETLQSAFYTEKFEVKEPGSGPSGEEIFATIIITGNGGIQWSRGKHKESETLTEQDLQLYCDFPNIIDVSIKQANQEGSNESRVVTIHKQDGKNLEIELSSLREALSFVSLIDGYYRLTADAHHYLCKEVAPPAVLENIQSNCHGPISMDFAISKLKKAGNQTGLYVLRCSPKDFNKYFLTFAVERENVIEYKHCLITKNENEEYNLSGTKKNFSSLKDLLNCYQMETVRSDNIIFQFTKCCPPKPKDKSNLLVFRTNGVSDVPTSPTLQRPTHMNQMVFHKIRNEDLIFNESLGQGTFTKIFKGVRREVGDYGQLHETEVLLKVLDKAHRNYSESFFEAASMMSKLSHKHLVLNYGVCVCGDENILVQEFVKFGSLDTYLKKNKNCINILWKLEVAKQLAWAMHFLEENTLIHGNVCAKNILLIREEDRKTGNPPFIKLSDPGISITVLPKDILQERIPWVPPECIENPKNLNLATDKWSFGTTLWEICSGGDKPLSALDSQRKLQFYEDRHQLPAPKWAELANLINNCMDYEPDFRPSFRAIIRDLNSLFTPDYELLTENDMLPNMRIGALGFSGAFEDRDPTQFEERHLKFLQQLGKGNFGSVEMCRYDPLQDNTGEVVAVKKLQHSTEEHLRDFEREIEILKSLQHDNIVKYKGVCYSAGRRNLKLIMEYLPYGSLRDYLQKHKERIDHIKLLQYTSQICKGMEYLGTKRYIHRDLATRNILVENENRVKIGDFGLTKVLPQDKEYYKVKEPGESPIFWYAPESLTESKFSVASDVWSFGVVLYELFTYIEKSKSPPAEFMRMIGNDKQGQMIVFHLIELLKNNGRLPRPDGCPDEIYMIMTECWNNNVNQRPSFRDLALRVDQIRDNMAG
T3 sequence (O60674 whole entry, looked up, one chain of several): as the sequence (O60674 whole entry, the tested form may be a part) above
T3 sequence (P23458 whole entry, looked up, one chain of several): as the sequence (P23458 whole entry, the tested form may be a part) above
T3 sequence (P29597 whole entry, looked up, one chain of several): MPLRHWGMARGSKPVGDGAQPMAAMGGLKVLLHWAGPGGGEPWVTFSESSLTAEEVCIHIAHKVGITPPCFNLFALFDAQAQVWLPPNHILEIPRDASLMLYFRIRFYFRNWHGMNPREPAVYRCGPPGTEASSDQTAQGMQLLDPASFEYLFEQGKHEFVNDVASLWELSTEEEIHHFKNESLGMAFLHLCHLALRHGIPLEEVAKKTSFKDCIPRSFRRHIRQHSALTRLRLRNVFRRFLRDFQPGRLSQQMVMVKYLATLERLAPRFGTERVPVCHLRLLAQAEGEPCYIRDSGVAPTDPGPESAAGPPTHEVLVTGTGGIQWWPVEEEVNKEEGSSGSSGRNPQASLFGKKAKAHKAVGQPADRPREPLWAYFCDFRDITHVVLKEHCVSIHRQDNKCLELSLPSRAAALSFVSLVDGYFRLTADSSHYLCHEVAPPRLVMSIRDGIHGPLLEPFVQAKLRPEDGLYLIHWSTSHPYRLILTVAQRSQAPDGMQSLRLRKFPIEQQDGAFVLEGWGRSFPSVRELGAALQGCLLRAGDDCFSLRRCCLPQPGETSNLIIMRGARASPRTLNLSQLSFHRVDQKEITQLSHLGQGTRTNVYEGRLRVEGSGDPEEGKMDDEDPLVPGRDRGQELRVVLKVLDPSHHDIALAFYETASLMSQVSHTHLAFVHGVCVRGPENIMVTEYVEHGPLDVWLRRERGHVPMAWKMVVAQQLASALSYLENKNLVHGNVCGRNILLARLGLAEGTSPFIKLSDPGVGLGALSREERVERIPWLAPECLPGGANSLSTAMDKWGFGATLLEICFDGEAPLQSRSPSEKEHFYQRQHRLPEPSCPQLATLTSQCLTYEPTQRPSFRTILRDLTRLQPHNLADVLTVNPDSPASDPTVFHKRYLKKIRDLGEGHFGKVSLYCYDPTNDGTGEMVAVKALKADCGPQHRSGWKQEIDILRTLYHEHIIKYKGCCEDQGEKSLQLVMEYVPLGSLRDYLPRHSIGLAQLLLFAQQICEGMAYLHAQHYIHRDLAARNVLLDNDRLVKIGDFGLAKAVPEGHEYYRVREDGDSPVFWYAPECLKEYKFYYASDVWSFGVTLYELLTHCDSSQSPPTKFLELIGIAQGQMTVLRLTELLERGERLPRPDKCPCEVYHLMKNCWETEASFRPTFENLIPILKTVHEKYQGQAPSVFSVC
Non-receptor tyrosine-protein kinase TYK2, sequence (P29597 whole entry): as the sequence (P29597 whole entry, looked up, one chain of several) above

For the compound `CCc1cc(O)ccc1-c1ccc2c(-c3nc4ccccc4[nH]3)n[nH]c2c1`, in data set [1], the inhibition was more than 85%. The half-maximal inhibitory concentration (IC50) in [2] was found to be 2.2 nM; in [3], 9.1 nM; in [5], 8.3 nM; on Janus Kinase (JAK) [6], 10.5 nM; in [10], 0.4 nM. For the same compound, the K in data set [4] was found to be 0.006 min⁻¹. Also, in [7], the Drug metabolism was 49 µL/min. Moreover, the solubility result in data set [8] is given as “Insoluble”. In addition, the results for the T1/2 (at Janus Kinase (JAK) [9]; in [12]) were 6.5 h and 1.9 h, respectively. The Stability in the data set with Liver worked out at 35 µL/min. Also, the TDI result at Janus Kinase (JAK) [11] was “Active”.
On to `C[C@@H]1CCN(C(=O)CC#N)C[C@@H]1N(C)c1ncnc2[nH]ccc12`, for which the Ratio IC50 in the data set listed under Homo sapiens [13] was 5; in the data set listed under Homo sapiens [14], 3.

For the origin of these results see ChEMBL document CHEMBL4002590, “Design and Synthesis of a Pan-Janus Kinase Inhibitor Clinical Candidate (PF-06263276) Suitable for Inhaled and Topical Delivery for the Treatment of Inflammatory Diseases of the Lungs and Skin” (J Med Chem, 2017).
